# Laboratory results taken from ChEMBL document CHEMBL4513216, “Probing the Open Global Health Chemical Diversity Library for Multistage-Active Starting Points for Next-Generation Antimalarials” (ACS Infect Dis, 2020).
# Assay: Toxicity liver stage against HepG2, at 10uM
# Type: cell-based
# Design: test concentration 10 uM, cell line HepG2-A16-CD81EGFP
# Conditions: human, HepG2-A16-CD81EGFP cells; read-out: INHIBITION
# How it was run: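 Uninfected HepG2-A16-CD81EGFP cells, 3 × 10^3 per well, 1536-well, plated on prespotted compound at 10 μM final, parasite-free screening media added to match infected plates; puromycin 10 μM positive, DMSO 0.5% negative; run in parallel with 48 h PbLuc assay at 37 °C, 5% CO2; viability by CellTiter-Glo luminescence, normalized to controls.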
row,SMILES,cytotoxicity at 10 µM
1,COc1ccc(-c2noc([C@@H](C)NS(=O)(=O)CC(C)C)c2C(=O)O)cc1,-5.23%
2,CN1CCN(c2ccc(NS(=O)(=O)c3ccc(Cl)s3)cc2C(=O)O)CC1,-1.08%
3,Cc1ccnc(NC(=O)C2(n3cnnn3)CCCCC2)c1,-0.0864%
4,O=C(C1CCC1)N1CCC2(CC1)CNCCO2,-4.29%
5,CN(C)C(=O)N1CCc2ccc(=O)[nH]c2CC1,5.39%
6,CC(C)NC(=O)[C@H]1C[C@H]2NCCO[C@@H]2C1,-134%
7,CCc1ccc(S(=O)(=O)N2CCCC3(CCCN3S(C)(=O)=O)C2)cc1 (stereo unspecified),-2.98%
8,CCOCc1ncn2c1CN(S(=O)(=O)c1cccs1)CCC2,9.52%
9,COCCO[C@@H]1CCN(C(=O)c2occc2C)[C@H]1Cc1cnn(C)c1,5.1%
10,Oc1nc(N2CCCC2)nc2nccc(-c3ccccn3)c12,1.36%
11,O=C(NCC1CC1)c1nc(COc2ccc3c(c2)OCO3)no1,8.89%
12,COCCN1CCN(C(=O)c2ccncc2F)Cc2cccnc21,10%
13,COC(=O)Cn1c(=O)cc(C(F)F)c2c(C)nn(CC(F)F)c21,6.2%
14,CC(=O)Nc1ncc(S(=O)(=O)Nc2cccc(F)c2)s1,2.93%
15,CNC(=O)c1nnc2ccc(N3CCOCC3)cc2n1,6.86%
16,Cc1nn(C)c2c(N3CCN(C(=O)NC4CCCCC4)CC3)ncnc12,9.09%
17,CN1CCCC1c1nnc2n1CCN(S(=O)(=O)c1ccccc1Cl)CC2 (stereo unspecified),4.94%
18,O=C(O)c1ccccc1-c1ccc(CN2CCC(CO)C2)cc1 (stereo unspecified),-14.6%
19,Cn1c(C(=O)NC(Cc2ccsc2)c2cccnc2)cc(=O)n(C)c1=O (stereo unspecified),2.61%
20,c1cc(C2CCCN2CC2CCCCC2)n[nH]1 (stereo unspecified),-1.83%
21,CNc1nc(C2CCCN(C(=O)C(C)(C)OC)C2)nc2c1CN(C)CC2 (stereo unspecified),-8.24%
22,O=S(=O)(c1cn[nH]c1)N1CCCC1c1cc[nH]n1 (stereo unspecified),-23%
23,Fc1ccc(-c2nccnc2C2CCCNC2)cc1 (stereo unspecified),-23.8%

row,SMILES,cytotoxicity at 10 µM
1,CC(NC(=O)NC1CCN(Cc2ccccc2)CC1)c1nncn1C (stereo unspecified),-12.5%
2,CCCN(CC(=O)OC)C(=O)c1sc(C)nc1C,-2.42%
3,CC(C)(C)c1ncc(C(=O)NCc2cccc(C(=O)N3CCCC3)c2)s1,-4.57%
4,CN1CCCN(c2ccc(F)cc2CNC(=O)c2cccnc2)CC1,-2.52%
5,COc1ccc(Cl)cc1CS(=O)(=O)CC(=O)NC(C)CCC(C)C (stereo unspecified),11%
6,COc1ccc(Cl)cc1CS(=O)(=O)Cc1cc(C)on1,6.06%
7,CN(Cc1ccc(Cl)s1)C(=O)NCCN1CCCCCC1=O,-0.509%
8,O=C(OCc1ccccc1)C1CCCN1Cc1nc(C2CC2)no1 (stereo unspecified),-5.43%
9,O=C(C1CC(c2cccc(F)c2)=NO1)N1CCc2ccccc21 (stereo unspecified),2.46%
10,Cc1noc(C2CCCN(Cn3cc(Br)cn3)C2)n1 (stereo unspecified),-3.67%
11,Cc1nc(CN[C@H]2CCCN(C(=O)OC(C)(C)C)C2)cs1,0.577%
12,Cc1nn(C)c(C)c1CCC(=O)N(C)Cc1ccc(C#N)cc1,-2.45%
13,CN(C)S(=O)(=O)c1ccc2c(c1)N(Cc1ccccn1)CCC2,0.645%
14,Cc1cc(C(=O)NC2CCN(C(=O)Nc3cccnc3)CC2)c(C)o1,6.62%
15,CN(c1ncnc2c1cnn2C)C1CCCN(c2cccnn2)C1 (stereo unspecified),3.93%
16,COc1ccc(S(=O)(=O)N2CCn3nc(C)nc3C2)cc1C,9.68%
17,O=C(NCCCn1cncn1)c1ccc(-c2ccccc2)[nH]c1=O,-4.86%
18,CSC1(CNC(=O)NC(C)Cc2cccc(F)c2)CCOCC1 (stereo unspecified),-15.6%
19,CC1(c2ccc(Br)cc2)CC(=O)N(CCC#N)C1=O (stereo unspecified),0.923%
20,CCN(CCNC(=O)C1CCCN(C(C)=O)C1)c1ccccc1C (stereo unspecified),4.87%
21,COc1cccc(S(=O)(=O)Cc2noc(CC(C)C)n2)c1,12%
22,Cc1cc(C)c(CNC(=O)N(C)Cc2nnc3n2CCC3)c(=O)[nH]1,-10.5%
23,Cc1csc(CNC(=O)N(C)Cc2nnc3n2CCC3)n1,-4.75%

row,SMILES,cytotoxicity at 10 µM
1,COc1ccc(C2(CNC(C)c3nnc(C)o3)CCCCC2)cc1 (stereo unspecified),4.21%
2,O=C(C1CC1)N1CCCC1C1CCN(Cc2ccccc2)CC1 (stereo unspecified),-9.37%
3,CN(C)C(=O)CNC(=O)c1ccc(Cl)cc1F,-7.04%
4,CCOc1nnc(CN(C)CC2CCCN2c2cccnn2)s1 (stereo unspecified),-10.7%
5,Cc1nc(C)n(C2CCCN(C(=O)c3ccc(F)cc3F)C2)n1 (stereo unspecified),-2.9%
6,CC1(C)CNC(=O)c2nc(CCN3CCOCC3)[nH]c2C1,-10.7%
7,O=S1(=O)COCCN1Cc1ccc(Cl)c(Cl)c1,8.44%
8,COCc1noc(-c2ccc(N(C)Cc3cn(C)nc3C)nc2)n1,-9.75%
9,O=C(CNC(Cn1cccn1)c1ccccc1)Nc1cnccn1 (stereo unspecified),7.34%
10,Cn1ccnc1SCCNC(=O)c1c[nH]nc1C1CCCCC1,-4.68%
11,Cc1nc(C)n(CCNC2CCN(c3ncnc4c(C)csc34)CC2)n1,4.35%
12,CSCCC(=O)N1CCCC(c2nccn2Cc2ccncc2)C1 (stereo unspecified),9.33%
13,CN(C)S(=O)(=O)N1CC[C@]2(O)CCN(Cc3cc(F)cc(F)c3)C[C@@H]2C1,-0.757%
14,Cc1cc(C(=O)N2CC[C@](C)(O)[C@H](C)C2)c(C)n1C,-1.43%
15,Cc1ccc(OCCN(C)C(=O)CCCN2CCCC2=O)c(C)c1,-8.38%
16,CNc1cc(C)nc(N2C[C@H](C3CC3)[C@@H](N)C2)n1,-4.7%
17,Cc1cc(C(=O)N2CCCC2)ccc1NS(C)(=O)=O,0.535%
18,CCN1CC(C(=O)N2CC(Oc3ccccc3F)C2)CC1=O (stereo unspecified),-2.49%
19,NC(=O)C1CCN(C(=O)c2cccn2Cc2cccs2)CC1,-4.08%
20,CC(=O)NCc1ccc(C(=O)N2CCCC2c2cnn(C)c2)cc1 (stereo unspecified),-13.5%
21,COc1ccc(CCNC(=O)N2CCCC(c3nncn3C)C2)cc1 (stereo unspecified),-3.92%
22,O=C(NCCc1cccnc1)Nc1cc(C(F)(F)F)c[nH]c1=O,-12.2%
23,O=C(c1ccc(OCC2CC2)nc1)N1CCCC(n2cccn2)C1 (stereo unspecified),-12.4%

row,SMILES,cytotoxicity at 10 µM
1,CCCc1noc(C(C)N2CCN(Cc3nc(C)c(C)o3)CC2)n1 (stereo unspecified),-10.6%
2,c1ncc2c(n1)CN(Cc1nc(-c3ccc4c(c3)OCO4)no1)CC2,-10.4%
3,Cc1cc(C)n(-c2ccc(CNCc3cccc(C#N)c3)cn2)n1,-10.2%
4,COC(=O)c1cc(C(=O)N2CCC(OC)CC2)n(-c2ccccc2)n1,-15.1%
5,Cc1ccc(-c2nc(CNCC3CN(C)CCO3)co2)cc1 (stereo unspecified),-14.4%
6,O=C(CCCc1ccccc1)N1CCCC(n2cncn2)C1 (stereo unspecified),-18.3%
7,Cc1cccc(-c2nc(CN3CCc4cncnc4C3)no2)c1,-10.4%
8,O=C(c1ccn(-c2cccc(Cl)c2)n1)N1CCN(CCO)CC1,-17.1%
9,Cc1ncsc1C(=O)NC1CCN(Cc2ccc(C(N)=O)cc2)CC1,-15%
10,O=C(c1cc2cc(F)ccc2[nH]1)N1CCCCC1Cn1cccn1 (stereo unspecified),-8.91%
11,CC(c1ccc(F)cc1F)N1CCN(Cc2nccn2C)CC1 (stereo unspecified),-11.7%
12,CCc1nc(CN(C)C2CCN(CCc3ccncc3)C2)no1 (stereo unspecified),-20.2%
13,CCc1[nH]ncc1C(=O)N1CCCC(n2cc(C)cn2)C1 (stereo unspecified),-11.4%
14,Cc1ncc(CNC(=O)N(CCCO)C2CCc3ccccc32)s1 (stereo unspecified),-12.9%
15,c1ccc2oc(CCCN3CCc4cncnc4C3)nc2c1,-14.6%
16,CCNC(=O)NCCCn1nc2ccccn2c1=O,-18.2%
17,CC(O)CN1CCC(CNCc2cccc(C(F)(F)F)c2)CC1 (stereo unspecified),-15.2%
18,c1cnnc(N2CCCC(NCc3cccc4c3OCCO4)C2)c1 (stereo unspecified),-7.99%
19,O=C(Cc1c[nH]c2ccccc12)N1CCC(Nc2cccnc2)CC1,-26.6%
20,CCn1cc(NC(=O)Nc2ccc3c(c2)OCCO3)cn1,-1.04%
21,Clc1ccccc1Cn1cc(CNC2CCc3ncnn3C2)cn1 (stereo unspecified),1.91%
22,CC(NC(=O)NCCc1ccc(Cl)s1)c1ccccn1 (stereo unspecified),-3.07%
23,CCc1n[nH]c(C2CN(C(=O)c3ccc4c(c3)CCC4)CCO2)n1 (stereo unspecified),-13.1%

row,SMILES,cytotoxicity at 10 µM
1,Cc1cnn(CC2CN(CCCc3nc4ccccc4o3)CCO2)c1 (stereo unspecified),-2.45%
2,O=C(NCCn1nc2ccccn2c1=O)c1cc(C2CC2)[nH]n1,0.763%
3,Cc1cc(NC(=O)NCC2CCOC2)no1 (stereo unspecified),4.43%
4,COc1cccc(C(=O)N2CCCC(c3cc(C)[nH]n3)C2)c1OC (stereo unspecified),-7.4%
5,Cc1cc(C(=O)N[C@H](C)c2onc(C)c2C(=O)O)c(C)o1,3.82%
6,Cn1nc(COCC2CC2)c2c1CCN(Cc1ccco1)C2,-1.77%
7,c1csc(CN2CC(c3nc(-c4cnccn4)no3)C2)c1,-8.28%
8,CN1C(=O)CCC12CCCN(C(=O)c1ccncc1F)C2 (stereo unspecified),11%
9,CCOC(=O)[C@]12CCCN(Cc3nccs3)C[C@H]1CN(CC(C)C)C2,-2.85%
10,CN1CC(=O)N(c2ccsc2)CC12CCN(Cc1cnn(C)c1)C2 (stereo unspecified),0.0218%
11,Cc1ccc(CN2CCC3(CCC3NS(=O)(=O)c3ccccc3)CC2)o1 (stereo unspecified),-2.97%
12,CS(=O)(=O)NCc1cn2c(n1)CN(Cc1cccnc1)CC2,-103%
13,CN1CCN(c2ccc3ccc(C(=O)N4CCCCO4)cn23)CC1,-7.3%
14,CC(C)OCCCN(Cc1ccncc1)Cc1cccc(F)c1F,-15.3%
15,Cc1ccc(CN2CCc3onc(C(=O)Nc4cccnc4)c3C2)o1,5.15%
16,Cc1cc(CN2C[C@@H]3CCCO[C@@H]3[C@H](NS(C)(=O)=O)C2)no1,11.5%
17,CCS(=O)(=O)N1C[C@@H]2CN(Cc3cnn(C)c3)CCO[C@@H]2C1,-0.646%
18,Cc1ccc(C(=O)N2C[C@H]3CC[C@@H](C2)N(Cc2ccccc2)C3)cn1,-140%
19,COc1ccc(-n2cc3[nH]c(=O)n(C(C)C)n3c2=O)cc1,2.03%
